According to article PMC5110371 (Nature chemical biology, 2016):

Assays:
Salmonella = settings: cited from earlier work
[1] = Configurational stability in aqueous solution; format: physicochemical
[2] = test system: D423 ENO1-deleted glioma cells; test: Proliferation; format: cell-based, human
Outline: (§1)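 Cells were seeded at 2 × 10^3 cells/well in 96-well plates and treated for 2 weeks across a concentration range. Medium was then refreshed, and Hoechst 33342 (total cells) plus YO-PRO-1 (apoptotic cells) were added at 1:1000 final dilution for 2 h at 37 °C. Wells were imaged and quantified by high-content imaging. Conditions were run in duplicate and expressed relative to vehicle.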

ENO2 [3] = biological target: T1, ENO2 (Homo sapiens, UniProt P09104); test: Thermal shift assay, purified recombinant human ENO2; format: binding; settings: concentration not stated in the sentence (Supplementary Fig. 6: 1 µM or 25 µM)
Outline: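 Diluted and treated with test compound or vehicle in enolase assay buffer (10 mM KCl, 5 mM MgSO4, 100 mM triethanolamine, pH 7.4). Heated 50–90 °C for 3 min, spun 20,000 g for 10 min, supernatant ENO2 immunoblotted.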

Staphylococcus = settings: cited from earlier work
E. coli = settings: cited from earlier work
[4] = test system: Gli56 ENO1-deleted glioma cells; test: Proliferation; format: cell-based, human; settings: Supplementary Fig. 9
Outline: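 Growth was followed by IncuCyte live-cell confluence imaging every 4 h. Initial seeding was 1.5 × 10^3 cells/well in 96-well plates, with duplicate replicates. Cells were cultured in DMEM with 10% FBS. ENO1-intact cell lines were used as comparators.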

Vinculin = biological target: T2, Vinculin (Homo sapiens, UniProt P18206); test: Thermal shift assay, internal control Vinculin; format: binding; settings: cell lysates
T2 sequence (P18206 1-1066 isoform P18206-2): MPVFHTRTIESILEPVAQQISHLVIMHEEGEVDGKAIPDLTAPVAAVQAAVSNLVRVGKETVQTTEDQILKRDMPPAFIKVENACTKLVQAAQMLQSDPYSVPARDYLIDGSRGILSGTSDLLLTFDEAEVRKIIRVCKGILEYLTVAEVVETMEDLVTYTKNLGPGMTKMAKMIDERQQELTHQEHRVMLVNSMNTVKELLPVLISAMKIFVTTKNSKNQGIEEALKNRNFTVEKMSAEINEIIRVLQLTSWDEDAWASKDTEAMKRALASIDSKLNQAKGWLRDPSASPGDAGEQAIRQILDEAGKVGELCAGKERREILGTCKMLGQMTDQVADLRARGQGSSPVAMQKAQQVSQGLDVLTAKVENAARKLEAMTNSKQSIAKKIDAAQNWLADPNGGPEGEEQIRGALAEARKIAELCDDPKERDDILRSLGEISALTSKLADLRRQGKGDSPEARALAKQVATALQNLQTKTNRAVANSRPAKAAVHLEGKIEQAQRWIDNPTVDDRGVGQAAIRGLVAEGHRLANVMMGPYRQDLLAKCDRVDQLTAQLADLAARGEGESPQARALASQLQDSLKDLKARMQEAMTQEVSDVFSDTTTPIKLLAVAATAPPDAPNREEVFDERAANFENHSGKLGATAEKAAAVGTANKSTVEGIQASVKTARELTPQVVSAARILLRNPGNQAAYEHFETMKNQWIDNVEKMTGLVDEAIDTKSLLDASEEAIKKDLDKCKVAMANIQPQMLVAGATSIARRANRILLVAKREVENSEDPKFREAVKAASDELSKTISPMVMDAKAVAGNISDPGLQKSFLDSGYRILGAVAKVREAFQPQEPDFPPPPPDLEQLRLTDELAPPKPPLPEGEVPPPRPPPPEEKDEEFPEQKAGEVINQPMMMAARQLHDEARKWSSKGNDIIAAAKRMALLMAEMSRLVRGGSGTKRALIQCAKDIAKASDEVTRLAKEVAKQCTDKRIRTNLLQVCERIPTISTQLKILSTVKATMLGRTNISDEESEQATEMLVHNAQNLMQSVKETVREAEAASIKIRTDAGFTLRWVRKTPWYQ
Outline: (§2)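 Lysates of D423 glioma cells overexpressing ENO1 or ENO2 were made in 20 mM Tris-HCl, 1 mM EDTA, 1 mM β-mercaptoethanol, pH 7.4, homogenised, sonicated and cleared at 20,000 g for 10 min. They were diluted 1:100 in enolase assay buffer (10 mM KCl, 5 mM MgSO4, 100 mM triethanolamine, pH 7.4), given test compound or vehicle, and heated 3 min at 50–90 °C. After 20,000 g spin, supernatant was immunoblotted (anti-vinculin, anti-TPI, both 1:3000).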

[5] = test system: D423 ENO1-deleted glioma cells; test: Cell density; format: cell-based, human; settings: 72 hours
Outline: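 Cells were seeded at 1 × 10^4 cells/well in 96-well plates and treated the next day. They were then held either under hypoxia (0.1% O2, 5% CO2) or normoxia for 72 h. Cells were fixed in 10% formalin and stained with crystal violet. Dye was extracted with 10% acetic acid and absorbance read at 595 nm.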

Enolase [6] = biological target: Enolase (Homo sapiens, UniProt P09104); test: Enolase enzymatic activity in vitro; format: biochemical
Enolase [7] = test: Enolase enzymatic activity in vitro; format: biochemical
ENO2 [8] = biological target: T1, ENO2; test: Ligand-induced thermal shift assay, lysates of D423 overexpressing ENO2; format: binding; settings: 1 μM inhibitor, cell lysates
Outline: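 Lysate in 20 mM Tris-HCl, 1 mM EDTA, 1 mM β-mercaptoethanol (pH 7.4), homogenised, sonicated and cleared at 20,000 g for 10 min. Diluted 1:100 in enolase buffer (10 mM KCl, 5 mM MgSO4, 100 mM triethanolamine, pH 7.4). Treated with 1 μM test compound or vehicle, heated at 50–90 °C for 3 min, recentrifuged. ENO2 in supernatant immunoblotted; band intensity plotted versus temperature.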

Enolase 2 = Enolase 2 (Homo sapiens, UniProt P09104); test: Cellular thermal shift assay in intact D423 ENO2 glioma cells; format: cell-based; settings: 100 μM, without inhibitor ~65 °C
Outline: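 D423 glioma cells overexpressing ENO2, grown in DMEM with 10% FBS, treated one day with 100 μM test compound or vehicle. Trypsinized, PBS-washed, resuspended in PBS at 0.5 × 10^6 cells/mL, heated on a 50–90 °C gradient. Lysed with twice the volume of 20 mM Tris-HCl, 1 mM EDTA, 1 mM β-mercaptoethanol pH 7.4, plus one dry-ice freeze-thaw. Soluble ENO2 followed by immunoblotting.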

[9] = biological target: Triosephosphate isomerase (Homo sapiens, UniProt P60174); test: Thermal shift assay, internal control Triosephosphate isomerase; format: binding; settings: cell lysates
Outline: as §2

[10] = test system: D423 ENO1-deleted glioma cells; test: 13C-1 glucose isotope tracing; format: cell-based, human; settings: 10 μM; for conversion of 13C-1 glucose to 13C-3 glycerate: 72 hours
Outline: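 Glucose-free DMEM supplemented with 10 mM 13C-1 glucose; test compound at 10 μM. Media extracted with 80% methanol at −80 °C, centrifuged, lyophilised, redissolved in D2O and analysed by proton-decoupled 13C NMR. Glycerate was read as the peak at 64 ppm, also expressed as a ratio to 13C-3 lactate. Isogenic ENO1-rescued D423 cells served as comparison.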

fungi = settings: cited from earlier work
[11] = test system: D423 ENO1-deleted glioma cells; test: Time course of ATP; format: cell-based, human
[12] = test system: D423 ENO1-deleted glioma cells; test: Mass spectrometric determination of 3-PGA and PEP; format: cell-based, human; settings: 10 μM and 25 μM, 72 hours
Outline: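 D423 ENO1-deleted glioma cells and isogenic ENO1-rescued controls were grown in DMEM with 10% FBS. They were treated with vehicle, 10 μM or 25 μM test compound for 72 h. Polar metabolites were extracted with 80% methanol at −80°C and quantified by mass spectrometry to give the 3-PGA/PEP ratio. Each bar is an independently treated culture; comparisons used unpaired two-tailed t-tests with Bonferroni correction.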

[13] = test system: D423 ENO1-rescued glioma cells; test: Proliferation; format: cell-based, human
Outline: as §1

ENO1-intact glioma cells = test: Toxicity to ENO1-intact cells; format: cell-based, human; settings: 10 μM, four days
[14] = 2 weeks, YO-PRO-1 positive cells

T1 sequence (P09104 whole entry): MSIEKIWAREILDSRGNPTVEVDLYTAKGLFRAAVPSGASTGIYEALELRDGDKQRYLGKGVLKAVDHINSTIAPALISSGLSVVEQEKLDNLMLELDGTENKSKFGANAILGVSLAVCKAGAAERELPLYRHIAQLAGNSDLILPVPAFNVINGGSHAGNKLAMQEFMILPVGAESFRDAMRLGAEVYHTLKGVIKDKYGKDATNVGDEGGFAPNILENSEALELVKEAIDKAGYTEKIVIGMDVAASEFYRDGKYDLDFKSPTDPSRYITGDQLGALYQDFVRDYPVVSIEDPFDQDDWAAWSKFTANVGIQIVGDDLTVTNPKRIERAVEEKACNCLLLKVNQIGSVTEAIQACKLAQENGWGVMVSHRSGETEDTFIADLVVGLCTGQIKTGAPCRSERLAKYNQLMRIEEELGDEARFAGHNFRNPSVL
Sequence of Enolase (Homo sapiens, UniProt P09104) (P09104 whole entry): as above
Sequence of Enolase 2 (P09104 whole entry): as above
Sequence of Triosephosphate isomerase (P60174 whole entry): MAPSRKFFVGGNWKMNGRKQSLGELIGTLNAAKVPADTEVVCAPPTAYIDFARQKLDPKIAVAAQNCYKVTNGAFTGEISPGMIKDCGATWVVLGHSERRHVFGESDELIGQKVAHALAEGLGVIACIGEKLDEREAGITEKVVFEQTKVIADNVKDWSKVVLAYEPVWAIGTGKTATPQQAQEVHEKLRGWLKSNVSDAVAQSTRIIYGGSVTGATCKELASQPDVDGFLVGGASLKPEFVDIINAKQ

O=C1C(P(=O)(O)O)CC(O)N1O (stereo not drawn) [SF2312, (1,5-dihydroxy-2-oxopyrrolidin-3-yl)phosphonic acid]
antibiotic activity (Salmonella): strong activity
stability of stereocenters [1]: both stereocenters underwent spontaneous epimerization
concentration inhibiting proliferation ([2]; 2 weeks treatment course): low μM range
concentration at which induction of cell death starts [2, 14]: 12.5 µM
stabilization of recombinant human ENO2 (shift of thermal denaturation curve) (ENO2 [3]): ~ 12 °C
antibiotic activity (Staphylococcus): strong activity
antibiotic activity (E. coli): weak activity
toxicity against Gli56 versus ENO1-intact cell lines [4]: selective toxicity
effect on thermal stability of Vinculin (Vinculin): Neither PhAH nor SF2312 affected the thermal stability
concentrations at which cells were essentially eradicated ([5]; hypoxia (0.1% O2)): > 6.25 µM
eradication of cells ([5]; normoxia, 100 μM inhibitor): no eradication was observed
kinetics with respect to substrate 2-PGA (Enolase [6]; ENO2, at IC50): non-competitive kinetics
kinetics with respect to substrate 2-PGA (Enolase [6]; ENO2, at higher concentrations of inhibitor): competitive kinetics
type of inhibitor (on/off rate) (Enolase [7]; order of addition of inhibitor and substrate): slow-on/slow-off inhibitor
shift in the thermal denaturation of ENO2 (ENO2 [8]): ~ 9.5 °C
melting temperature (Tm) of ENO2 (ENO2 [8]; without inhibitor ~63 °C): ~ 72.5 °C
shift of the thermal melting curve of ENO2 in intact glioma cells (Enolase 2): ~ 15 °C
effect on thermal stability of Triosephosphate isomerase [9]: Neither PhAH nor SF2312 affected the thermal stability
conversion of 13C-1 glucose to 13C-3 glycerate [10]: dramatically increases
glucose consumption and lactate production in media ([10]; four days, 13C-1 glucose, D423 and Gli56 ENO1 deleted cells): profound inhibition of glucose consumption
antibiotic activity (fungi): no activity
time after initiation of treatment at which declines in ATP occurred [11]: 8 h
ratio of 3-PGA/PEP [12]: dramatic increase
concentration inhibiting proliferation ([13]; 2 weeks treatment course, ectopically re-expressing ENO1): above 200 μM
concentration at which induction of cell death is seen [13, 14]: 400 µM
toxicity (ENO1-intact glioma cells): non-toxic

O=C1C(P(=O)(O)O)CCN1O (stereo not drawn) [deoxy-SF2312, 1-hydroxy-2-oxopyrrolidin-3-ylphosphonic acid]
kinetics with respect to substrate 2-PGA (Enolase [6]; ENO2 (Fig. 1d)): clear competitive kinetics
IC50 (Enolase [7]; read-out: IC50 as an enolase inhibitor): ~2000 nM

O=C(CP(=O)(O)O)NO [PhAH, Phosphonoacetohydroxamate, reference compound]
stabilization of recombinant human ENO2 (shift of thermal denaturation curve) (ENO2 [3]): ~ 6 °C
toxicity against Gli56 versus ENO1-intact cell lines [4]: selective toxicity
effect on thermal stability of Vinculin (Vinculin): Neither PhAH nor SF2312 affected the thermal stability
concentration at which potentiation of toxicity by hypoxia is evident ([5]; hypoxia vs normoxia): 200 µM
shift in the thermal denaturation of ENO2 (ENO2 [8]): ~ 6 °C
shift of the thermal melting curve of ENO2 in intact glioma cells (Enolase 2): ~ 6 °C
effect on thermal stability of Triosephosphate isomerase [9]: Neither PhAH nor SF2312 affected the thermal stability
conversion of 13C-1 glucose to 13C-3 glycerate [10]: to a lesser extent
